{"source": "ChEMBL document CHEMBL3352137", "about": "“Modification on ursodeoxycholic acid (UDCA) scaffold. discovery of bile acid derivatives as selective agonists of cell-surface G-protein coupled bile acid receptor 1 (GP-BAR1)” (J Med Chem, 2014)", "key": {"[1]": {"biological_target": "T1, G-protein coupled bile acid receptor 1 (Homo sapiens) (UniProt Q8TDU6)", "T1 sequence (whole entry)": "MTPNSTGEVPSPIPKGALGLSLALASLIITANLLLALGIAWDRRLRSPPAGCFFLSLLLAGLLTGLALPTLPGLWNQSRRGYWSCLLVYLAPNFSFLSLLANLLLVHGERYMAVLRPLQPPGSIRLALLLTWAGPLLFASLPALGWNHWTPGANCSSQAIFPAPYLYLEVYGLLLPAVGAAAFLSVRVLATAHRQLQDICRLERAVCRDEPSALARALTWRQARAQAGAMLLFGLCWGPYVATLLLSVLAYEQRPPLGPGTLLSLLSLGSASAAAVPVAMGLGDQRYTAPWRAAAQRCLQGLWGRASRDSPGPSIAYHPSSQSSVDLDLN", "experiment": "(§1) Agonist activity at human GPBAR1 expressed in HEK293T cells assessed as stimulation of cAMP response element-mediated receptor transactivation by luciferase reporter gene assay", "type": "functional, cell-based", "conditions": "HEK-293T", "procedure,_shortened": "(§2)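 HEK-293T cells were cotransfected with a CRE-driven luc2P reporter (pGL4.29), pCMVSPORT6-human GP-BAR1 and a Renilla vector. 24 h after transfection they were stimulated for 18 h (10 μM single point; 0.1, 1 and 10 μM for EC50). Lysates were read for luciferase as a measure of intracellular cAMP rise, with TLCA 10 μM as reference. Data are mean ± standard error of at least three determinations in duplicate.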"}, "[2]": {"biological_target": "T2, G-protein coupled bile acid receptor 1 (Homo sapiens, UniProt Q8TDU6)", "T2 sequence (Q8TDU6 whole entry)": "T1 sequence (whole entry)", "experiment": "as §1", "type": "functional, cell-based, HEK-293T", "procedure,_shortened": "as §2"}, "Mus musculus [3]": {"tested_on": "Mus musculus", "experiment": "Induction of FXR-mediated OST mRNA expression in CD1 mouse liver at 64 mg/kg, po measured 3 to 24 hrs post dose by real-time PCR method", "type": "functional, organism-based", "design": "dose 64 mg/kg", "procedure,_shortened": "(§3)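 Male CD1 mice (n = 3, 4) received a single oral dose of 64 mg/kg. Liver and ileum were collected at 6 or 24 h (3, 6 and 24 h also stated). Target mRNA was measured by SYBR real-time PCR (0.2 μM primers, 10 ng template, 40 cycles of 95 °C 20 s / 60 °C 30 s), with all reactions in triplicate. Comparison was versus control mice.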"}, "Mus musculus [4]": {"tested_on": "Mus musculus", "experiment": "Induction of FXR-mediated BSEP mRNA expression in CD1 mouse liver at 64 mg/kg, po measured 3 to 24 hrs post dose by real-time PCR method", "type": "functional, organism-based", "design": "dose 64 mg/kg", "procedure,_shortened": "as §3"}, "Mus musculus [5]": {"tested_on": "Mus musculus", "experiment": "Induction of GPBAR1-mediated pro-glucagon-1 mRNA expression in CD1 mouse intestine at 64 mg/kg, po measured 6 hrs post dose by real-time PCR method", "type": "functional", "procedure,_shortened": "as §3"}, "Mus musculus [6]": {"tested_on": "Mus musculus", "experiment": "Increase in plasma bile acid level in CD1 mouse model of ANIT-induced cholestasis at 16 mg/kg, po"}, "Mus musculus [7]": {"tested_on": "Mus musculus", "experiment": "Increase in plasma tauro-cholic acid level in CD1 mouse model of ANIT-induced cholestasis at 16 mg/kg, po"}, "Mus musculus [8]": {"tested_on": "Mus musculus", "experiment": "Increase in plasma tauro-muricholic acid level in CD1 mouse model of ANIT-induced cholestasis at 16 mg/kg, po"}, "Mus musculus [9]": {"tested_on": "Mus musculus", "experiment": "Induction of FXR-mediated BSEP mRNA expression in CD1 mouse liver at 64 mg/kg, po measured 24 hrs post dose by real-time PCR method", "type": "functional, organism-based", "design": "dose 64 mg/kg", "procedure,_shortened": "as §3"}, "Mus musculus [10]": {"tested_on": "Mus musculus", "experiment": "Induction of FXR-mediated OST mRNA expression in CD1 mouse liver at 64 mg/kg, po measured 24 hrs post dose by real-time PCR method", "type": "functional, organism-based", "design": "dose 64 mg/kg", "procedure,_shortened": "as §3"}, "Mus musculus [11]": {"tested_on": "Mus musculus", "experiment": "Effect on body weight loss in CD1 mouse model of ANIT-induced cholestasis at 64 mg/kg, po", "type": "functional, organism-based", "design": "dose 64 mg/kg"}, "Mus musculus [12]": {"tested_on": "Mus musculus", "experiment": "Effect on plasma bile acid level in CD1 mouse model of ANIT-induced cholestasis at 64 mg/kg, po", "type": "functional, organism-based", "design": "dose 64 mg/kg"}, "[13]": {"biological_target": "T3, Bile acid receptor (Homo sapiens) (UniProt Q96RI1)", "T3 sequence (whole entry)": "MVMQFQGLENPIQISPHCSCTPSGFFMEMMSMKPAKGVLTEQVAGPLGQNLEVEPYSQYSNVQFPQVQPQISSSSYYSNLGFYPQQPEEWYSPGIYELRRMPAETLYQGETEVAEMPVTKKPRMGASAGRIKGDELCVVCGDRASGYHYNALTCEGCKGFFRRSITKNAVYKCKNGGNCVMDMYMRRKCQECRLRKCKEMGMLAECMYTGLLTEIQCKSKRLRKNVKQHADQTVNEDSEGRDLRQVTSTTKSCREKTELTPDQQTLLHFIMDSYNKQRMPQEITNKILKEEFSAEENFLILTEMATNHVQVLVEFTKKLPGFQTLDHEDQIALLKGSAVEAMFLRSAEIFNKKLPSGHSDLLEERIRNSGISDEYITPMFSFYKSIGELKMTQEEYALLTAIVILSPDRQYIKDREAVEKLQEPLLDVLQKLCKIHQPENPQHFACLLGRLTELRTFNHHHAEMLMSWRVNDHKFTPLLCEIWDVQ", "experiment": "Agonist activity at FXR (unknown origin) expressed in human HepG2 cells assessed as stimulation of FXR response element IR1-mediated receptor transactivation at 50 uM in presence of CDCA by luciferase reporter gene assay", "type": "cell-based", "procedure,_shortened": "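HepG2 cells were cotransfected with pSG5-FXR, pSG5-RXR, the IR1-containing p(hsp27)-TK-LUC reporter and a Renilla vector (pGL4.70). 24 h after transfection they were stimulated for 18 h with 10 μM CDCA plus 50 μM compound. Lysates were read for luciferase. Data are the RLU/RRU ratio, mean ± standard error, compared with CDCA and untreated cells.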"}, "HEK-293T": {"tested_on": "HEK-293T", "experiment": "Toxicity against HEK293T cells at 50 uM", "type": "cell-based", "conditions": "human"}}, "note": "The source made the active and inactive calls. The calls are words filed in the database; no cut-off is given here."}
{"compound": "C[C@H](CCCCC(=O)O)[C@H]1CC[C@H]2[C@@H]3[C@@H](O)C[C@@H]4C[C@H](O)CC[C@]4(C)[C@H]3CC[C@]12C", "values": [{"measurement": "Activity", "setting": "[1]", "value": "Dose-dependent effect"}, {"measurement": "EC50", "setting": "[2]", "value": 17.2, "unit": "µM"}, {"measurement": "Activity", "setting": "Mus musculus [3]", "value": "inactive"}, {"measurement": "Activity", "setting": "Mus musculus [4]", "value": "inactive"}, {"measurement": "fold change (FC)", "setting": "Mus musculus [5]", "value": 2}, {"measurement": "Activity", "setting": "Mus musculus [6]", "value": "Active"}, {"measurement": "Activity", "setting": "Mus musculus [7]", "value": "Active"}, {"measurement": "Activity", "setting": "Mus musculus [8]", "value": "Active"}]}
{"compound": "C[C@H](CCC(=O)O)[C@H]1CC[C@H]2[C@@H]3[C@@H](O)C[C@@H]4C[C@H](O)CC[C@]4(C)[C@H]3CC[C@]12C", "values": [{"measurement": "Activity", "setting": "Mus musculus [9]", "value": "Active"}, {"measurement": "Activity", "setting": "Mus musculus [10]", "value": "Active"}, {"measurement": "Activity", "setting": "Mus musculus [11]", "value": "inactive"}, {"measurement": "Activity", "setting": "Mus musculus [12]", "value": "inactive"}]}
{"compound": "C[C@H](CCCCC(=O)O)[C@H]1CC[C@H]2[C@@H]3[C@H](O)C[C@@H]4C[C@H](O)CC[C@]4(C)[C@H]3CC[C@]12C", "values": [{"measurement": "Activity", "setting": "[13]", "value": "Active"}, {"measurement": "Activity", "setting": "HEK-293T", "value": "Toxic"}]}
{"compound": "C[C@H](CCO)[C@H]1CC[C@H]2[C@@H]3[C@@H](O)C[C@@H]4C[C@H](O)CC[C@]4(C)[C@H]3CC[C@]12C", "values": [{"measurement": "Activity", "setting": "[1]", "value": "Dose-dependent effect"}, {"measurement": "EC50", "setting": "[2]", "value": 24.4, "unit": "µM"}]}
